Compound activity (PubChem)
NPY-Y2 PAM-ag: potentiates or activates human NPY-Y2 receptor; activation, % at 3.6 µM; 220,000 tested, 0.45% active; cells expressing NPY-Y2, potentiator/agonist read-out; P49146; in the data active = activation above about 27%;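 note: cells stimulated with NPY near EC25 plus isoproterenol at EC100; 0% = vehicle plus submaximal agonist and 100% = vehicle plus saturating agonist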
NPY Y1 blocker: NPY-Y1 (human) receptor antagonism | inhibition, % at 3.6 µM | HEK293-CNG Y1 cells, membrane potential fluorescence; NPY at EC95, then isoproterenol | 200,000 tested, 1% active | AID 1040;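 active = inhibition above the campaign mean inhibition of all tested compounds plus 3 SD, cut at about 20% in these data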;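 note: 0% = DMSO wells given NPY plus isoproterenol and 100% = isoproterenol alone without NPY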
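Material: HEK293 Y1/CNG channel cell line | Also added: NPY (25 nM), isoproterenol (1 µM), Ro 20-1724 (25 µM) | Compound: One concentration, 3.6 µM, in 0.4% DMSO | Schedule: 3 h dye uptake, 1 h room-temperature compound, 45 min post-isoproterenol | Signal: Membrane-potential fluorescent dye readout | Read-out: % inhibition of NPY effect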
S1P4 ag: activates the human S1P4 receptor | S1P4-expressing cell line, agonist reporter assay | activation, % at 4.98 µM | O95977 | 220,000 tested, 0.35% active; in the data active = activation above about 11%;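 note: 0% = DMSO vehicle and 100% = reference agonist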
Target sequence (O95977 whole entry, looked up): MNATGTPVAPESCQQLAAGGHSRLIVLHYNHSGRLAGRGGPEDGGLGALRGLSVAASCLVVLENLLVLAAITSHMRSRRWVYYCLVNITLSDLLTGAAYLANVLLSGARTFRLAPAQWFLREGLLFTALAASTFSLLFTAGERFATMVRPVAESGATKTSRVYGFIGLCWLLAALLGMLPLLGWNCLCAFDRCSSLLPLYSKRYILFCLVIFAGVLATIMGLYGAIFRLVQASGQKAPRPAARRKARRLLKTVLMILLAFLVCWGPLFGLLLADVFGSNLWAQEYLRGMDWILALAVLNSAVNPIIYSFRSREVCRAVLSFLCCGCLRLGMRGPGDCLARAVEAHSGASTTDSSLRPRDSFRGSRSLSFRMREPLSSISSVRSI
S1P4 antag: blocks the human S1P4 receptor. 220,000 tested, 0.26% active. S1P4-expressing cells, antagonist mode, reporter read-out. inhibition, % at 4.98 µM. AID 1510; in the data active = inhibition above about 29%;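 note: 0% = wells stimulated with agonist and 100% = vehicle wells without agonist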
NPY1 pot ag: potentiates or activates human NPY-Y1 receptor | P25929 | NPY-Y1 expressing cells, potentiator/agonist activation | activation, % at 3.6 µM | 220,000 tested, 0.37% active | AID 1304; in the data active = activation above about 33%, passing the limit was not always enough;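 note: cells stimulated with NPY at EC10 then isoproterenol at EC100; 0% = low agonist plus stimulus and 100% = saturating agonist plus stimulus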
NPY-Y2 antag: NPY-Y2 (human) receptor antagonism; P49146; NPY-Y2 expressing cells, antagonist mode; inhibition, % at 2.7 µM; 140,000 tested, 0.99% active; AID 793;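 note: 0% = vehicle with agonist challenge and 100% = reference antagonist with challenge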
NPY-Y1 ant conf: human NPY-Y1 antagonism, confirmation. shares compounds with NPY Y1 blocker. HEK293-CNG NPY-Y1, membrane potential fluorescence, cAMP; NPY challenge against isoproterenol-raised cAMP. 1,200 tested, 21% active. inhibition, % at 3.6 µM. AID 1254; in the data active = inhibition above about 20%;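 note: 0% = vehicle with agonist plus stimulus and 100% = stimulus alone without agonist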
NPY2 antag ctr: counter-screen for NPY-Y1 antagonists: human NPY-Y2 antagonism; shares compounds with NPY Y1 blocker; HEK293 NPY-Y2 CNG membrane potential fluorescence; cells given NPY, then isoproterenol; inhibition, % at 3.6 µM; 1,200 tested, 28% active; AID 1255;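 note: 0% = DMSO with agonist challenge and 100% = reference antagonist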
The depositor's hits bear a star; nt = no result shown; ! = a repeat was not active. Hits are enriched below; roughly 2.4% of the tested compounds scored in any of these assays. Cut-off read from the data, not from the text of the source, unless noted: active = inhibition above about 17%; inactive = the rest.

SMILES	NPY-Y2 PAM-ag	NPY Y1 blocker	S1P4 ag	S1P4 antag	NPY1 pot ag	NPY-Y2 antag	NPY-Y1 ant conf	NPY2 antag ctr
CC(C)(C)c1ccc(Cn2c(=N)n(CC(O)c3ccco3)c3ccccc32)cc1 (centres undefined)	-20	47*	1	2	-8	nt	22*	31*
O=C(NC(=S)NCc1ccccc1)c1ccc2c(c1)OCO2	-7	21*	0	-13	-12	9	9	9
COc1ccc(OC)c(S(=O)(=O)n2nnc3ccccc32)c1	-10	4	2	-29	-6	1	nt	nt
OCC1(CCc2ccccc2)CCN(Cc2cc(F)ccc2-n2cccn2)CC1	-20	23*	2	0	-12	nt	14	11
CC1CCCC(C)N1/N=C/c1ccc(C#N)cc1 (centres undefined)	0	-1	2	-9	11	nt	nt	nt
Cc1cccc(NC2=C/C(=N/S(=O)(=O)c3cccs3)c3ccccc3C2=O)c1	-13	-3	6	-3	-30	-9	nt	nt
COCCN=c1scc(-c2ccco2)n1/N=C/c1ccc(O)c(O)c1O	22	4	2	-17	26	nt	nt	nt
O=C(Nc1ccc(F)cc1)c1sc2cc(C(F)(F)F)cnc2c1-c1cccs1	-36	23*	2	-6	-68	8	12	17
COc1ccc(-c2cc(C(=O)Nc3ccccc3O)c3ccccc3n2)cc1OC	-52	27*	-1	-17	-41	nt	14	23*
COc1ccc(N(C)S(=O)(=O)c2ccc(Cl)c(C(=O)NCCc3ccc(Cl)cc3)c2)cc1	5	29*	0	7	5	nt	9	10
Cc1noc(C)c1COC(=O)c1ccc(N(C)C)cc1	10	1	-1	-10	-1	nt	nt	nt
C/C(=N\Nc1ccc([N+](=O)[O-])cc1)c1ccc(C#N)cc1	14	nt	1	-1	20	nt	nt	nt
COCCn1c(-c2ccc(Br)cc2)csc1=Nc1cccnc1	17	0	1	3	2	nt	nt	nt
Cc1ccc(SCCC(=O)OCC(=O)NCC2CCCCC2)cc1	-36	36*	-2	-11	-64	nt	14	9
Clc1ccc(-c2nnc(-c3ccccc3Cl)o2)cc1	-4	25*	1	-6	-12	7	8	8
CN(Cc1ccccc1)CC(O)COc1ccc(CNCc2cccnc2)cc1 (centres undefined)	-16	7	0	-6	-19	nt	nt	nt
CC(=O)OCC[N+](C)(C)C	-20	27*	2	-17	-75	3	29*	18*!
O=C(/C=C/c1ccc(S(=O)(=O)NCc2ccco2)cc1)N1CCN(c2ccccc2)CC1	13	5	-1	1	7	nt	nt	nt
O=C(Nc1ccc(C(=O)O)cc1)/C(=C\c1ccc([N+](=O)[O-])cc1)NC(=O)c1ccc(Br)cc1	-20	5	0	-15	-19	nt	nt	nt
COc1ccc2c(c1)/C(=N/OC(=O)c1cccs1)CCC2	-7	11	-1	-12	-15	nt	nt	nt
Cc1ccc(-n2cc(CNCCn3nc(C)cc3C)c(-c3ccc(F)cc3)n2)cc1	-7	26*	1	-6	-19	nt	27*	14
CSCCC(NC(=O)c1ccco1)C(=O)OC(C)C(=O)NC(=O)NC1CCCCC1 (centres undefined)	-21	25*	0	19	-27	2	8	8
O=C(NC1CCCC1)C(c1ccsc1)N(C(=O)Cc1cccs1)c1ccccc1 (centres undefined)	2	4	-3	-2	1	1	nt	nt
Cc1ccc(-c2nnc(N3CCC(C)CC3)c3ccccc23)cc1C	-10	26*	2	-4	-25	nt	9	14
CC1=CC(C)(C)N(C(=O)CNC2CCCCC2)c2cc(C)ccc21	-5	25*	-1	8	-2	nt	21*	7
SMILES	NPY-Y2 PAM-ag	NPY Y1 blocker	S1P4 ag	S1P4 antag	NPY1 pot ag	NPY-Y2 antag	NPY-Y1 ant conf	NPY2 antag ctr
Cc1cc(N=Cc2c(O)n(-c3cccc(Cl)c3)c(=O)c3ccccc23)no1	0	-1	1	-6	-6	1	nt	nt
CCn1c(Sc2nc(C)nc3scc(-c4cccs4)c23)n[nH]c1=O	-2	21*	-1	2	-3	2	7	37*
O=C1/C(=C\c2ccc(Br)o2)Cc2ccccc21	14	25*	-1	3	-22	13	16	7
COC(=O)c1c(-c2ccc(Br)cc2)noc1N	7	-2	-2	-7	4	5	nt	nt
CCCCN(c1ccc(C(=O)OC)cc1)S(=O)(=O)c1ccccc1	-15	86*	0	14	-8	nt	10	7
CC(C)(C)c1ccc(CN2N=C(/C=C/c3ccccc3)CCC2=O)cc1	-21	25*	3	-7	-23	nt	19	17
Clc1cccc(OCCN2CCN(CCOc3cccc(Cl)c3)CC2)c1	-4	21*	0	-23	-5	11	5	7
Cc1cc2nc(SCCOC(=O)Nc3ccccc3)nc(C)c2cc1C	-3	23*	0	3	-32	6	4	14
C=C(Cl)COc1ccc2c(CCCC)cc(=O)oc2c1	-1	21*	-1	12	-14	6	3	24*
CCn1nc(CC(=O)Nc2nnc(CC(=O)N3CCCC3)s2)c2ccccc2c1=O	-20	20*	1	7	-18	4	-1	4
CC1Cc2ccccc2N1C(=S)NC(=O)c1ccc(Cl)cc1Cl (centres undefined)	1	25*	3	-17	-18	7	1	3
OC(COCc1ccco1)CN1CCN(C(c2ccccc2)c2ccccc2)CC1 (centres undefined)	-17	9	1	-6	-2	4	nt	nt
CC1CCC(C(C)C)C(OC(=O)C[n+]2cc(-c3ccc(Cl)cc3)n3c2CCCCC3)C1 (centres undefined)	-12	80*	-1	1	-44	nt	45*	39*
CCOC(=O)c1ccccc1NC(=O)c1ccccc1SC	-18	24*	-1	-7	-46	3	7	4
O=C(c1ccc2c(c1)OCO2)C1CCCN(C2CCN(CCc3ccccc3)CC2)C1 (centres undefined)	-30	22*	-1	-2	-29	nt	18	23*
O=C1CCCC(=O)N1c1ccc(N2CCOCC2)c([N+](=O)[O-])c1	-8	2	-2	1	0	nt	nt	nt
CC(C)(C)c1nnc(NC(=O)c2cccnc2)s1	7	-5	-1	-7	2	nt	nt	nt
